Reference: ChEMBL document CHEMBL1141106, “Synthesis, binding affinity at glutamic acid receptors, neuroprotective effects, and molecular modeling investigation of novel dihydroisoxazole amino acids” (J Med Chem, 2005)

How the values were obtained:
[1] = biological target: Glutamate receptor ionotropic, AMPA (Rattus norvegicus, UniProt P19490+P19491+P19492+P19493); test: In vitro inhibitory concentration against AMPA receptor using [3H]AMPA; type: protein-complex assay
How it was run: (§1)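 Displacement binding to rat cortical membranes. Radioligands: NMDA site 2 nM [3H]CGP 39653; AMPA site 5 nM [3H]AMPA; KA site 5 nM [3H]KA without CaCl2. Bound radioactivity was counted by scintillation. IC50 came from nonlinear regression with a Hill-coefficient inhibition equation on percent of total specific binding. Mean ± SEM of at least three independent experiments.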

[2] = biological target: Glutamate receptor ionotropic, kainate; test: In vitro inhibitory concentration against KA receptor using [3H]KA; type: protein-complex assay, Rattus norvegicus; how it was run: as §1
Glutamate NMDA receptor = test: In vitro binding affinity for NMDA receptor using [3H]-CGP- 39653; type: protein-complex assay, Rattus norvegicus
How it was run: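 Displacement binding to rat cortical membranes. Bound radioactivity was counted by scintillation. IC50 came from nonlinear regression with a Hill-coefficient inhibition equation on percent of total specific binding. Mean ± SEM of at least three independent experiments.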

[3] = biological target: T1, Metabotropic glutamate receptor 1 (Rattus norvegicus, UniProt P23385); test: Binding affinity for mGluR1 receptor expressed in CHO cells; type: cell-based
[4] = biological target: T2, Metabotropic glutamate receptor 2 (Rattus norvegicus, UniProt P31421); test: Effective concentration against mGluR2 receptor expressed in CHO cells; type: cell-based
How it was run: (§2)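 CHO cell lines stably expressing rat mGluR1a, mGluR2 or mGluR4a. Functional second-messenger read-out: intracellular calcium for mGluR1, cyclic AMP levels for mGluR2 and mGluR4. Values are mean ± SEM of at least three independent experiments.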

[5] = biological target: T3, Metabotropic glutamate receptor 4 (Rattus norvegicus, UniProt P31423); test: Binding affinity for mGluR4 receptor expressed in CHO cells; type: cell-based
[6] = biological target: Metabotropic glutamate receptor 4 (Rattus norvegicus) (UniProt P31423); test: Binding affinity for mGluR4 receptor expressed in CHO cells; weak
[7] = biological target: T3, Metabotropic glutamate receptor 4; test: Effective concentration against mGluR4 receptor expressed in CHO cells; type: cell-based; how it was run: as §2
[8] = biological target: T1, Metabotropic glutamate receptor 1; test: Effective concentration against mGluR1 receptor expressed in CHO cells; type: cell-based; how it was run: as §2
[9] = biological target: T2, Metabotropic glutamate receptor 2; test: Binding affinity for mGluR2 receptor expressed in CHO cells; type: cell-based
[10] = biological target: T2, Metabotropic glutamate receptor 2; test: Effective concentration against mGluR2 receptor expressed in CHO cells; weak; type: cell-based; how it was run: as §2
[11] = Inhibition of 10 uM NMDA induced electrophysiological response in rat cortical wedge preparation

T1 sequence (P23385 whole entry): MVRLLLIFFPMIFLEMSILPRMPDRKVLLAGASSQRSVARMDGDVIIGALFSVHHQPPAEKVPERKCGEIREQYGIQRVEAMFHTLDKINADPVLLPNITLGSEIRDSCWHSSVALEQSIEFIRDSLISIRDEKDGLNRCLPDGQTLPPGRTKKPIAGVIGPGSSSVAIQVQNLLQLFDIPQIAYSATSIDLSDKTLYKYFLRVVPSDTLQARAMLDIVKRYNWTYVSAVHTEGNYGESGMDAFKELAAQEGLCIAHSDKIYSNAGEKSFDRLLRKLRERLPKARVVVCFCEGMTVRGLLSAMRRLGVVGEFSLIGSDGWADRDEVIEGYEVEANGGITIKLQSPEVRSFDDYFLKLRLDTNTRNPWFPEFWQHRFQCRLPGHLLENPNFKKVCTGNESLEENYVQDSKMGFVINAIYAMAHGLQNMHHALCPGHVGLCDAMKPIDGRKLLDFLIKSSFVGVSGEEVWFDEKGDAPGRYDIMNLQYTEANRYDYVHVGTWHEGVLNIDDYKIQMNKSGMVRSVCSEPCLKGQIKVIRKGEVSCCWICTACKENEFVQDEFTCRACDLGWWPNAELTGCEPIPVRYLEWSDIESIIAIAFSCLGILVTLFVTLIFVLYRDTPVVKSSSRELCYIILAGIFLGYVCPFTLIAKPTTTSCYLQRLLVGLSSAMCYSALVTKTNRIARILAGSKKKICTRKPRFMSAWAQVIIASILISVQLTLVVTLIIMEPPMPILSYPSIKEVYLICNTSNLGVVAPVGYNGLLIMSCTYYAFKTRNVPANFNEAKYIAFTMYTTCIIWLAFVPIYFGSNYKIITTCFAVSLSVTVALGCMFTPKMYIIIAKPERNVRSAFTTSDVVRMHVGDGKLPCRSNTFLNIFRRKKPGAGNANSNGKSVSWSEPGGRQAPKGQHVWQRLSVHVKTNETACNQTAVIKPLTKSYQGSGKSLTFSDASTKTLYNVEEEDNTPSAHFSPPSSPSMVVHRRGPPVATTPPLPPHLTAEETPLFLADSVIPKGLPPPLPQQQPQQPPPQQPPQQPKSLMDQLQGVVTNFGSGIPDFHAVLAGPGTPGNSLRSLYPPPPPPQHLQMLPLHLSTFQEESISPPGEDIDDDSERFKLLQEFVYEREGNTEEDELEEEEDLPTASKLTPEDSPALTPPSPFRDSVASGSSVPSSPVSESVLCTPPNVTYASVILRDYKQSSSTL
T3 sequence (P31423 whole entry): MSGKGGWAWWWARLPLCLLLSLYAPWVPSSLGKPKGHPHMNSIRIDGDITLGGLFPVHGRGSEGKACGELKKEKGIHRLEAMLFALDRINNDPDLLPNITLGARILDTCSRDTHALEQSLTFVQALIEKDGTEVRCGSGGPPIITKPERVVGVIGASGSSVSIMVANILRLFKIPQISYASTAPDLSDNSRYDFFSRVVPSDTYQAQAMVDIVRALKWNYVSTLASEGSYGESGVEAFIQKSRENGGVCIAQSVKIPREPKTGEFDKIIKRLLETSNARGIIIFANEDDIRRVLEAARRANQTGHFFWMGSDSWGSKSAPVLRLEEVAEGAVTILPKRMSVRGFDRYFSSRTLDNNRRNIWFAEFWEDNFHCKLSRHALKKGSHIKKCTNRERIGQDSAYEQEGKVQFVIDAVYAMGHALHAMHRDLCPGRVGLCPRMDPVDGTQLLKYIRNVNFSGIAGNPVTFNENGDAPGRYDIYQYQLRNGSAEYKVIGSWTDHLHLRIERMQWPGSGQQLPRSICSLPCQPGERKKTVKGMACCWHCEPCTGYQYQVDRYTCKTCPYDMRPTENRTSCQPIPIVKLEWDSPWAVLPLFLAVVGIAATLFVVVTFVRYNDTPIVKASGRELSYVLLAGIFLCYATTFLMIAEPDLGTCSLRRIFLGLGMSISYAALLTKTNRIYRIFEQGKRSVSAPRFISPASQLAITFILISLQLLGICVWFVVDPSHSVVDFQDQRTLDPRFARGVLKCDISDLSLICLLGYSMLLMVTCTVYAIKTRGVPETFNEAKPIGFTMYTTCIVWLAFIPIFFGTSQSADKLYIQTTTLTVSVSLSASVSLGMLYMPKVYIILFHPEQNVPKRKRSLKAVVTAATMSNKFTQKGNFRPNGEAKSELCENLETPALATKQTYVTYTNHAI
T2 sequence (P31421 whole entry): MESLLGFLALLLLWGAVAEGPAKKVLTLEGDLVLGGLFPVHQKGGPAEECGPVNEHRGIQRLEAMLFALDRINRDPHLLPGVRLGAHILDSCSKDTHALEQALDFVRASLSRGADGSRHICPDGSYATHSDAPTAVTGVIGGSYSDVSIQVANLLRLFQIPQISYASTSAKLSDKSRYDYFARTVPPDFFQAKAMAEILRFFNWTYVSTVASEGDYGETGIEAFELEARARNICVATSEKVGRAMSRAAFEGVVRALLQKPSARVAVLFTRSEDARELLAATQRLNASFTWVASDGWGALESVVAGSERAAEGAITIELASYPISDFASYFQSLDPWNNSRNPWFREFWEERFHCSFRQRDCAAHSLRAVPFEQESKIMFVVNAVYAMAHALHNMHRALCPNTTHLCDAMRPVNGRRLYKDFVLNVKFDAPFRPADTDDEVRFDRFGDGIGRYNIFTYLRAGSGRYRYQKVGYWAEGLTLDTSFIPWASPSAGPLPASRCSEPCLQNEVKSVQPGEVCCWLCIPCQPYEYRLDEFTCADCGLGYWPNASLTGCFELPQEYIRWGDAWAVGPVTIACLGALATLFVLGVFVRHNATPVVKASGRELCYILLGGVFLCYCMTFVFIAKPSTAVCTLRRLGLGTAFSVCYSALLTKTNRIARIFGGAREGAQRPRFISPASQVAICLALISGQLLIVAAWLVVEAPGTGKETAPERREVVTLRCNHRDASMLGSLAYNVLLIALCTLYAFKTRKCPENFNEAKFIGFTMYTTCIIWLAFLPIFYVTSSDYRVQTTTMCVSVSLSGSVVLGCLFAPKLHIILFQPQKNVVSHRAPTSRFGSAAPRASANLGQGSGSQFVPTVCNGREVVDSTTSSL
Metabotropic glutamate receptor 4 (Rattus norvegicus), sequence (P31423 whole entry, looked up): as the sequence (P31423 whole entry) above

Row | IC50 [1] | IC50 [2] | Ki (Glutamate NMDA receptor) | Ki [3] | EC50 [4] | Ki [5] | EC50 [7] | Structure (SMILES) | other results
1 | > 100 µM | > 100 µM | 0.1 µM |  |  |  |  | N[C@H](C[C@H]1CC(C(=O)O)=NO1)C(=O)O | 
2 | > 100 µM | > 100 µM |  |  |  |  |  | N[C@@H](C[C@H]1CC(C(=O)O)=NO1)C(=O)O | 
3 | > 100 µM | > 100 µM | 1.9 µM |  |  |  |  | N[C@@H](C[C@@H]1CC(C(=O)O)=NO1)C(=O)O | 
4 | > 100 µM | > 100 µM | 0.233 µM | > 1000 µM | > 1000 µM | > 1000 µM | > 1000 µM | N[C@@]1(C(=O)O)C[C@@H]2C(C(=O)O)=NO[C@@H]2C1 | EC50 [8]: > 1000 µM; Ki [9]: > 1000 µM
5 |  |  | 47 µM |  |  |  |  | N[C@@]1(C(=O)O)C[C@@H]2ON=C(C(=O)O)[C@@H]2C1 | EC50 [10]: Not Active

The next lines start with the compound.

Row | Structure (SMILES) | IC50 [1] | IC50 [2] | Ki (Glutamate NMDA receptor) | Ki [3] | EC50 [4] | Ki [5] | EC50 [7] | other results
6 | N[C@]1(C(=O)O)C[C@@H]2C(C(=O)O)=NO[C@@H]2C1 |  |  |  | 33 µM | 9.1 µM | > 1000 µM | > 1000 µM | Ki [6]: weak
7 | N[C@]1(C(=O)O)C[C@@H]2ON=C(C(=O)O)[C@@H]2C1 |  |  |  | > 1000 µM | > 1000 µM |  |  | EC50 [8]: > 1000 µM; Ki [9]: > 1000 µM
8 | N[C@H](C[C@@H]1CC(C(=O)O)=NO1)C(=O)O | > 100 µM | > 100 µM | 0.51 µM |  |  |  |  | 
9 | NC1(C(=O)O)CC2ON=C(C(=O)O)C2C1 (racemic; form 1) | > 100 µM | > 100 µM | 0.37 µM | 94 µM |  | > 1000 µM | > 1000 µM | IC50 [11]: 14 µM
10 | NC(CC1CC(C(=O)O)=NO1)C(=O)O (racemic; form 1) | > 100 µM | > 100 µM | 0.21 µM | > 1000 µM | > 1000 µM | > 1000 µM | > 1000 µM | EC50 [8]: > 1000 µM; IC50 [11]: 14.2 µM; Ki [9]: > 1000 µM
11 | NC1(C(=O)O)CC2ON=C(C(=O)O)C2C1 (racemic; form 2) |  |  | > 100 µM | 27 µM | 16 µM |  |  | Ki ([5]; cho): > 1000 µM; EC50 ([7]; cho): > 1000 µM
12 | NC(CC1CC(C(=O)O)=NO1)C(=O)O (racemic; form 2) |  |  | 0.96 µM |  |  |  |  | IC50 [11]: 30.5 µM
